ChEMBL document CHEMBL5357066, “Development of Novel Membrane Disrupting Lipoguanidine Compounds Sensitizing Gram-Negative Bacteria to Antibiotics” (ACS Med Chem Lett, 2024)
In brackets after ≈: the same amount, converted by molar mass.

Experiments:
Pseudomonas aeruginosa [1] = experiment: Antibacterial activity against Pseudomonas aeruginosa NCTC 13437 assessed as bacterial growth inhibition incubated for overnight by microbroth dilution method; type: functional
Outline: (§1)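 Broth microdilution in Tryptic Soy Broth. DMSO stocks were diluted in TSB as 2-fold series. Overnight TSB cultures were back-diluted to OD 0.01 and mixed 1:1 with compound. Incubation was overnight at 37 °C. MIC was the lowest concentration without visible growth (<0.1 OD600). DMSO vehicle was checked at equivalent concentrations.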

Staphylococcus aureus [2] = experiment: Antibacterial activity against methicillin sensitive Staphylococcus aureus ATCC 9144 assessed as bacterial growth inhibition incubated for overnight by microbroth dilution method; type: functional
Outline: (§2)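 Microbroth dilution in Tryptic Soy Broth. DMSO stocks were diluted in TSB as 2-fold series. Overnight TSB cultures were back-diluted to OD 0.01 and mixed 1:1 with compound. Incubation was overnight at 37 °C. MIC is the lowest concentration with no visible growth (<0.1 OD600). DMSO at equivalent concentrations was checked.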

Staphylococcus aureus [3] = experiment: Antibacterial activity against methicillin resistant Staphylococcus aureus NCTC 13616 assessed as bacterial growth inhibition incubated for overnight by microbroth dilution method; type: functional; outline: as §2
Staphylococcus aureus [4] = experiment: Antibacterial activity against methicillin resistant Staphylococcus aureus USA 300 assessed as bacterial growth inhibition incubated for overnight by microbroth dilution method; type: functional; outline: as §2
Enterococcus faecalis [5] = experiment: Antibacterial activity against vancomycin resistant Enterococcus faecalis NCTC 12201 assessed as bacterial growth inhibition incubated for overnight by microbroth dilution method; type: functional; outline: as §2
Enterococcus faecium = experiment: Antibacterial activity against vancomycin resistant Enterococcus faecium NCTC 12204 assessed as bacterial growth inhibition incubated for overnight by microbroth dilution method; type: functional; outline: as §2
Acinetobacter baumannii [6] = experiment: Antibacterial activity against Acinetobacter baumannii AYE assessed as bacterial growth inhibition incubated for overnight by microbroth dilution method; type: functional; outline: as §1
Acinetobacter baumannii [7] = experiment: Antibacterial activity against Acinetobacter baumannii ATCC 17978 assessed as bacterial growth inhibition incubated for overnight by microbroth dilution method; type: functional; outline: as §1
Pseudomonas aeruginosa [8] = experiment: Antibacterial activity against Pseudomonas aeruginosa PAO1 assessed as bacterial growth inhibition incubated for overnight by microbroth dilution method; type: functional; outline: as §1
Escherichia coli [9] = experiment: Antibacterial activity against Escherichia coli NCTC 12923 assessed as bacterial growth inhibition incubated for overnight by microbroth dilution method; type: functional; outline: as §1
Klebsiella pneumoniae [10] = experiment: Synergistic antibacterial activity against Klebsiella pneumoniae NCTC 13368 assessed as rifampicin MIC at <=0.25 times MIC incubated for overnight by microbroth dilution checkerboard assay; type: functional
Outline: (§3)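 Checkerboard microdilution under MIC conditions (TSB, overnight, 37 °C). Two-fold series of each agent were combined on one plate before bacteria were added, and single-agent MICs were measured on the same plate. FIC = sum of combination MIC/alone MIC for each agent, taken from the most synergistic well. Three independent repeats, mean ± SD. ≤0.5 was taken as strong synergy and 0.5–<1 as weak.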

Klebsiella pneumoniae [11] = experiment: Synergistic antibacterial activity against […] Klebsiella pneumoniae M6 assessed as rifampicin MIC at <=0.25 times MIC incubated for overnight by microbroth dilution checkerboard assay; type: functional
Outline: (§4)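 Checkerboard run under the MIC conditions (TSB, overnight, 37 °C). Antibiotic and lipoguanidine 2-fold series were combined on one plate before bacteria were added. Growth/no-growth was scored as for the MIC (<0.1 OD600). Single-agent MICs were measured on the same plates. Three independent repeats were done.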

Acinetobacter baumannii [12] = experiment: Synergistic antibacterial activity against Acinetobacter baumannii AYE assessed as rifampicin MIC at <=0.25 times MIC incubated for overnight by microbroth dilution checkerboard assay; type: functional; outline: as §3
Acinetobacter baumannii [13] = experiment: Synergistic antibacterial activity against Acinetobacter baumannii ATCC 17978 assessed as rifampicin MIC at <=0.25 times MIC incubated for overnight by microbroth dilution checkerboard assay; type: functional; outline: as §3
Pseudomonas aeruginosa [14] = experiment: Synergistic antibacterial activity against Pseudomonas aeruginosa PAO1 assessed as rifampicin MIC at <=0.25 times MIC incubated for overnight by microbroth dilution checkerboard assay; type: functional
Outline: (§5)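 Checkerboard microdilution in Tryptic Soy Broth, run like the MIC assay. Overnight TSB cultures were back-diluted to OD 0.01 and added 1:1 to the combined two-fold series of both agents, then incubated overnight at 37 °C. Growth/no-growth was called at <0.1 OD600. MICs alone were read on the same plates. FIC index came from the most synergistic well; three independent repeats, mean ± SD.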

Pseudomonas aeruginosa [15] = experiment: Synergistic antibacterial activity against Pseudomonas aeruginosa NCTC 13437 assessed as rifampicin MIC at <=0.25 times MIC incubated for overnight by microbroth dilution checkerboard assay; type: functional; outline: as §5
Escherichia coli [16] = experiment: Synergistic antibacterial activity against Escherichia coli NCTC 12923 assessed as rifampicin MIC at <=0.25 times MIC incubated for overnight by microbroth dilution checkerboard assay; type: functional; outline: as §3
Staphylococcus aureus [17] = experiment: Antibacterial activity against methicillin sensitive Staphylococcus aureus 1199B assessed as bacterial growth inhibition incubated for overnight by microbroth dilution method; type: functional; outline: as §2
Acinetobacter baumannii [18] = experiment: Synergistic antibacterial activity against Acinetobacter baumannii ATCC 17978 assessed as bacterial growth inhibition incubated for overnight in presence of PBMN by microbroth dilution method relative to control; type: functional
Outline: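 Adapted broth microdilution in TSB. The test compound was in a 2-fold dilution series, with PMBN added at a fixed 30 µg/mL. Bacteria at OD 0.02 were added, and plates were incubated overnight at 37 °C. Growth/no growth was read as for the MIC (<0.1 OD600).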

Klebsiella pneumoniae [19] = experiment: Synergistic antibacterial activity against Klebsiella pneumoniae NCTC 13368 assessed as fold change in rifampicin MIC at <=0.25 times MIC incubated for overnight by microbroth dilution checkerboard assay relative to rifampicin alone; type: functional; outline: as §4
Acinetobacter baumannii [20] = experiment: Synergistic antibacterial activity against Acinetobacter baumannii AYE assessed as fold change in rifampicin MIC at <=0.25 times MIC incubated for overnight by microbroth dilution checkerboard assay relative to rifampicin alone; type: functional; outline: as §3
Acinetobacter baumannii [21] = experiment: Synergistic antibacterial activity against Acinetobacter baumannii ATCC 17978 assessed as fold change in rifampicin MIC at <=0.25 times MIC incubated for overnight by microbroth dilution checkerboard assay relative to rifampicin alone; type: functional; outline: as §3
Pseudomonas aeruginosa [22] = experiment: Synergistic antibacterial activity against Pseudomonas aeruginosa PAO1 assessed as fold change in rifampicin MIC at <=0.25 times MIC incubated for overnight by microbroth dilution checkerboard assay relative to rifampicin alone; type: functional; outline: as §5
Pseudomonas aeruginosa [23] = experiment: Synergistic antibacterial activity against Pseudomonas aeruginosa NCTC 13437 assessed as fold change in rifampicin MIC at <=0.25 times MIC incubated for overnight by microbroth dilution checkerboard assay relative to rifampicin alone; type: functional; outline: as §5
Escherichia coli [24] = experiment: Synergistic antibacterial activity against Escherichia coli NCTC 12923 assessed as fold change in rifampicin MIC at <=0.25 times MIC incubated for overnight by microbroth dilution checkerboard assay relative to rifampicin alone; type: functional; outline: as §3
Klebsiella pneumoniae [25] = experiment: Antibacterial activity against Klebsiella pneumoniae M6 assessed as bacterial growth inhibition incubated for overnight by microbroth dilution method
Klebsiella pneumoniae [26] = experiment: Antibacterial activity against ESBL Klebsiella pneumoniae NCTC 13368 assessed as bacterial growth inhibition incubated for overnight by microbroth dilution method
Enterococcus faecalis [27] = experiment: Antibacterial activity against vancomycin sensitive Enterococcus faecalis NCTC 775 assessed as bacterial growth inhibition incubated for overnight by microbroth dilution method

Row | Compound | MIC (Pseudomonas aeruginosa [1]) | MIC (Staphylococcus aureus [2]) | MIC (Staphylococcus aureus [3]) | MIC (Staphylococcus aureus [4]) | MIC (Enterococcus faecalis [5]) | MIC (Enterococcus faecium) | MIC (Acinetobacter baumannii [6]) | MIC (Acinetobacter baumannii [7]) | MIC (Pseudomonas aeruginosa [8]) | MIC (Escherichia coli [9]) | MIC (Klebsiella pneumoniae [10]) | MIC (Klebsiella pneumoniae [11]) | MIC (Acinetobacter baumannii [12]) | MIC (Acinetobacter baumannii [13]) | MIC (Pseudomonas aeruginosa [14]) | MIC (Pseudomonas aeruginosa [15]) | MIC (Escherichia coli [16]) | MIC (Staphylococcus aureus [17]) | inhibition (INH) (Acinetobacter baumannii [18]) | fold change (FC) (Klebsiella pneumoniae [19]) | also measured
1 | CCCCCCCCCCNC(=N)NCCCCN | > 128 µg/mL | 16 µg/mL (≈ 59.2 µM) | 32 µg/mL (≈ 118 µM) | 32 µg/mL (≈ 118 µM) | > 128 µg/mL | > 128 µg/mL | > 128 µg/mL | > 128 µg/mL | > 128 µg/mL | 128 µg/mL (≈ 473 µM) | 0.25 µg/mL | ≤ 0.125 µg/mL | ≤ 0.125 µg/mL | ≤ 0.125 µg/mL | ≤ 0.125 µg/mL | ≤ 0.125 µg/mL | ≤ 0.125 µg/mL | 32 µg/mL (≈ 118 µM) | <20% | >=4 | fold change (FC) (Acinetobacter baumannii [20]): >=4; fold change (FC) (Acinetobacter baumannii [21]): >=4; fold change (FC) (Pseudomonas aeruginosa [22]): >=4; fold change (FC) (Pseudomonas aeruginosa [23]): >=4; fold change (FC) (Escherichia coli [24]): >=4; MIC (Klebsiella pneumoniae [25]): > 128 µg/mL; MIC (Klebsiella pneumoniae [26]): > 128 µg/mL; MIC (Enterococcus faecalis [27]): 128 µg/mL (≈ 473 µM)
2 | CCCCCCCCCCCCNC(=N)NCCCCN | 64 µg/mL (≈ 214 µM) | 2 µg/mL (≈ 6.7 µM) | 4 µg/mL (≈ 13.4 µM) | 4 µg/mL (≈ 13.4 µM) | 16 µg/mL (≈ 53.6 µM) | 16 µg/mL (≈ 53.6 µM) | > 128 µg/mL | 128 µg/mL (≈ 429 µM) | > 128 µg/mL | 16 µg/mL (≈ 53.6 µM) | 0.25 µg/mL | ≤ 0.125 µg/mL | ≤ 0.125 µg/mL | ≤ 0.125 µg/mL | ≤ 0.125 µg/mL | ≤ 0.125 µg/mL | ≤ 0.125 µg/mL | 4 µg/mL (≈ 13.4 µM) | <20% | >=4 | fold change (FC) (Acinetobacter baumannii [20]): >=4; fold change (FC) (Acinetobacter baumannii [21]): >=4; fold change (FC) (Pseudomonas aeruginosa [22]): >=4; fold change (FC) (Pseudomonas aeruginosa [23]): >=4; fold change (FC) (Escherichia coli [24]): >=4; MIC (Klebsiella pneumoniae [25]): > 128 µg/mL; MIC (Klebsiella pneumoniae [26]): > 128 µg/mL; MIC (Enterococcus faecalis [27]): 8 µg/mL (≈ 26.8 µM)
